Reference: ChEMBL document CHEMBL4177671, “Selenium-containing analogues of WC-9 are extremely potent inhibitors of Trypanosoma cruzi proliferation” (Bioorg Med Chem, 2017)
One block for each compound: values may come before it.

Legend:
[1] = Selectivity index, ratio of ED50 for African green monkey Vero cells to ED50 for Trypanosoma cruzi; format: toxicity; details: Vero cells versus Trypanosoma cruzi, read-out: Ratio ED50
Method in brief: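 Calculated as ED50 for Vero cytotoxicity divided by ED50 for the parasite.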

[2] = test system: Trypanosoma cruzi; experiment: Antitrypanosomal activity against tdTomato red labeled trypomastigote stage of Trypanosoma cruzi infected in gamma-irradiated African green monkey Vero cells after 3 days by fluorescence assay; format: functional; details: light or radiation study, 72 h, read-out: ED50 (the source's name)
Method in brief: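 Vero cells, gamma-irradiated at 2,000 Rads, were seeded at 3.4×10^4 per well in RPMI with 10% FBS and incubated overnight at 35 °C, 7% CO2. They were infected with 3.4×10^5 CL-strain tdTomato trypomastigotes per well for 5 h, then washed. Serial dilutions of 1.56–25 μM were run in quadruplicate, with benznidazole at 0.39–6.25 μM. Fluorescence was read at day 3. ED50 was obtained by non-linear regression.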

[3] = test system: Toxoplasma gondii; experiment: Antiparasitic activity against tachyzoite stage of Toxoplasma gondii expressing red fluorescent protein infected in gamma-irradiated African green monkey Vero cells by fluorescence assay; format: functional; details: light or radiation study, read-out: ED50 (the source's name)
Method in brief: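 Tachyzoites expressing red fluorescent protein, assayed per an earlier method with published modifications. Plates were read with lids on, bottom read, excitation 544 nm and emission 590 nm. Values are the mean of one experiment carried out in triplicate.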

[4] = Cytotoxicity against African green monkey Vero cells after 3 to 4 days by Alamar Blue dye-based spectrophotometric method; format: cell-based; details: chlorocebus sabaeus, read-out: ED50 (the source's name)
Method in brief: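 Vero cell cytotoxicity was measured by Alamar Blue assay following a previously described method.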

- EC50 [2]: 5.73 µM
SMILES: N#CSCCOc1ccc(Sc2ccccc2)cc1
- selectivity ratio [1]: > 10.9
- EC50 [3]: 4.58 µM
- CC50 [4]: > 62.5 µM

SMILES: N#C[Se]CC1Cc2c(Oc3ccccc3)cccc2O1 (racemic)
- selectivity ratio [1]: > 307
- EC50 [2]: 0.407 µM
- CC50 [4]: > 125 µM

- EC50 [2]: 5.19 µM
SMILES: N#CSCc1cc2cc(Oc3ccccc3)ccc2o1

SMILES: N#C[Se]CCOc1cccc(Oc2ccc(Cl)cc2)c1
- selectivity ratio [1]: > 1100
- EC50 [2]: 0.114 µM
- CC50 [4]: > 125 µM

SMILES: CCOP(=O)(OCC)C(CNCCOc1ccccc1)P(=O)(OCC)OCC
- EC50 [2]: 5.38 µM

- EC50 [2]: 5.99 µM
SMILES: N#CSCC1Cc2cc(Oc3ccccc3)ccc2O1 (stereo not drawn)
- selectivity ratio [1]: > 10.4
- EC50 [3]: > 10 µM
- CC50 [4]: > 62.5 µM

SMILES: N#C[Se]CCOc1cccc(Oc2ccccc2)c1
- selectivity ratio [1]: > 1760
- EC50 [2]: 0.085 µM
- EC50 [3]: 2.87 µM
- CC50 [4]: > 150 µM

SMILES: N#C[Se]CCOc1cccc(I)c1
- selectivity ratio [1]: > 11.5
- EC50 [2]: 5.44 µM
- CC50 [4]: > 62.5 µM

- EC50 [2]: 1.5 µM
SMILES: O=C(Cn1ccnc1[N+](=O)[O-])NCc1ccccc1 [BENZNIDAZOLE]

SMILES: O=P(O)(O)C(CNCCOc1ccccc1)P(=O)(O)O
- EC50 [2]: 5.69 µM

SMILES: NC(=O)OCCOc1ccc(Oc2ccccc2)cc1
- EC50 [2]: > 10 µM

- EC50 [2]: > 100 µM
SMILES: O=[N+]([O-])c1ccc(Oc2cccc(Br)c2)cc1

SMILES: N#C[Se]CCOc1ccc(Cl)cc1Cl
- selectivity ratio [1]: > 45.3
- EC50 [2]: 1.38 µM
- CC50 [4]: > 62.5 µM

SMILES: N#C[Se]CCOc1cccc(Oc2cccc(F)c2)c1
- selectivity ratio [1]: > 833
- EC50 [2]: 0.075 µM
- CC50 [4]: > 62.5 µM

SMILES: N#C[Se]CC1Cc2ccc(Oc3ccccc3)cc2O1 (racemic)
- selectivity ratio [1]: > 1040
- EC50 [2]: 0.12 µM
- CC50 [4]: > 125 µM

SMILES: N#C[Se]CCOc1ccc(Oc2ccccc2)cc1
- selectivity ratio [1]: > 917
- EC50 [2]: 0.109 µM
- EC50 [3]: 3.7 µM
- CC50 [4]: > 100 µM

- EC50 [2]: > 10 µM
SMILES: N#CSCCOc1cccc(Sc2ccccc2)c1
- EC50 [3]: 3.58 µM
- CC50 [4]: > 50 µM

SMILES: N#C[Se]CCOc1ccc(I)cc1
- EC50 [2]: > 10 µM
- CC50 [4]: > 50 µM

SMILES: N#C[Se]CC1Cc2cc(Oc3ccccc3)ccc2O1 (racemic)
- selectivity ratio [1]: > 1500
- EC50 [2]: 0.083 µM
- CC50 [4]: > 125 µM

SMILES: N#C[Se]CCOc1ccc(Oc2cccc(F)c2)cc1
- selectivity ratio [1]: 1800
- EC50 [2]: 0.085 µM
- CC50 [4]: 153 µM

SMILES: N#C[Se]CCOc1ccc(Oc2ccc(F)cc2)cc1
- EC50 [2]: 0.271 µM
- CC50 [4]: 122 µM

- EC50 [2]: > 10 µM
SMILES: N#COCCOc1ccc(Oc2ccccc2)cc1

SMILES: N#C[Se]CCOc1cccc(Oc2ccc(F)cc2)c1
- selectivity ratio [1]: > 1260
- EC50 [2]: 0.099 µM
- CC50 [4]: > 125 µM

SMILES: N#CSCCOc1ccc(Oc2ccccc2)cc1
- EC50 [2]: 5 µM
- EC50 [3]: 4.8 µM
- CC50 [4]: 82.6 µM

SMILES: N#C[Se]CCOc1cccc(Oc2ccccc2F)c1
- selectivity ratio [1]: 1110
- EC50 [2]: 0.126 µM
- CC50 [4]: 140 µM
